Most compounds without a hit are left out; they make up all but 3.7% or so of the library.
hERG rescue = hERG (human) protection from proarrhythmic block; Q12809; CHO-hERG, FluxOR thallium flux, dofetilide IC70 present; activation (rescue from dofetilide block), less the hit threshold, % at 10 µM; 310,000 compounds, 0.51% hits;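 active means activation above the mean of controls blocked by dofetilide plus 5 SD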;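 further: thallium influx through hERG after potassium depolarization seen as dye fluorescence rise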
Kir21 block = blocks the mouse Kir2.1 inward-rectifier potassium channel | P35561 | HEK293-Kir2.1, FluxOR thallium flux fluorescence; active compounds read low | B-score at 10 µM | 310,000 compounds, 0.85% hits;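 active means fluorescence ratio B-score at or below minus 3 SD of library scores, with starting-brightness B-score within 2 SD, cut at about -4.2 in these data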;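 further: channel flux triggered by added potassium and thallium sulfate stimulus; B-score of peak minus minimum fluorescence over baseline after thallium stimulus; more negative B-score means stronger Kir2.1 block with less thallium influx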
KCNQ1 inh = human KCNQ1 channel inhibition; CHO-K1 KCNQ1, FluxOR thallium flux fluorescence; active compounds read high; B-score at 10 µM; AID 2642; 310,000 compounds, 1.3% hits; P51787;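 active means compounds whose thallium flux B-score, printed positive for inhibition, exceeds three library SD while starting fluorescence stays within three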;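 further: channel opened by potassium depolarization with thallium stimulus after 20 min compound exposure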
KCNQ1 act = potentiates or activates the human KCNQ1 potassium channel; 310,000 compounds, 0.35% hits; AID 2648; CHO-K1 KCNQ1, thallium flux FluxOR fluorescence; active compounds read high; B-score at 10 µM;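 active means fluorescence ratio B-score, a plate-corrected score, at least three library SD, with initial intensity B-score within 5 SD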
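assay system = CHO-K1 cells stably expressing KCNQ1 | medium = assay buffer, equal DMSO in all wells | timing = 37 °C overnight plating, 90-min dark dye load, 20-min compound pretreatment | measured by = kinetic FluxOR thallium fluorescence, 10-s 1-Hz baseline, 110-s post-stimulus read | measure = fluorescence change relative to baseline, converted to B score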
KCNK3 block = human KCNK3 channel inhibition, primary screen. 340,000 compounds, 0.84% hits. CHO-KCNK3 thallium flux, FluxOR fluorescence; active compounds read low. B-score at 10 µM;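 active means B-score under library mean minus 4 SD, starting fluorescence ratio at most library mean plus 5 SD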;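 further: more negative B-score means stronger inhibition of thallium flux through KCNK3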
Target sequence (O14649 whole entry, looked up): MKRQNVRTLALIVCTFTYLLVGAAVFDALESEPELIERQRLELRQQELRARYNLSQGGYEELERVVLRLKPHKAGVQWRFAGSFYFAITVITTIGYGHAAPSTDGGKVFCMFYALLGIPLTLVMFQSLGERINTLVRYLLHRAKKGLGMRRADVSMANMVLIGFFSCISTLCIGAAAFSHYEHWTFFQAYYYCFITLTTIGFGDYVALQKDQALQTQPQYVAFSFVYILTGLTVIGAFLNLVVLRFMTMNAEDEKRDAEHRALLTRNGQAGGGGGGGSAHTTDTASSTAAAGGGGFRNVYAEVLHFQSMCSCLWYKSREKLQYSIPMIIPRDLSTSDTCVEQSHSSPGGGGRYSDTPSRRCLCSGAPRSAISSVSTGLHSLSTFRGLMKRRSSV
KCNK9 inh = inhibitors of human KCNK9 two-pore domain potassium channel | Q9NPC2 | HEK293 KCNK9, FluxOR thallium flux fluorescence; active compounds read low | B-score at 10 µM | 310,000 compounds, 1.2% hits | AID 488922;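 active means ratio B-score over 3 SD below the library mean, with starting fluorescence within 5 SD of its mean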;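 further: negative B-score means less thallium flux so channel inhibition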
KCNK9 inh conf = confirmation of human KCNK9 potassium channel inhibitors; shares compounds with KCNK9 inh; HEK293 KCNK9 cells, FluxOR thallium flux fluorescence; inhibition, % at 10 µM; 4,900 compounds, 43% hits;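 active means thallium signal inhibited by more than 5 SD of the compound-free buffer control wells, on both duplicate plates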;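 further: 0% = assay buffer control wells without compound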
Kir2-1 spec = tests whether KCNK9 modulators also affect mouse Kir2.1; inhibition, % at 10 µM; shares compounds with KCNK9 inh; 4,900 compounds, 4% hits; Kir2.1 cells, FluxOR thallium flux fluorescence; AID 492993;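 active means thallium signal drop more than 5 SD beyond the mean of the no-compound control wells, seen in both duplicate plates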;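 further: signal is fluorescence rise after thallium addition divided by baseline fluorescence; plate controls were assay buffer only for no effect and full block by chlorpromazine control for full effect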
KCNK9 uninduced = non-induced cell nonspecific activity of KCNK9 modulators. non-induced KCNK9-HEK293, FluxOR thallium flux. 4,900 compounds, 40% hits. shares compounds with KCNK9 inh. inhibition, % at 10 µM. AID 492997;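 active means thallium signal drop beyond 5 SD of the untreated control mean, on both duplicate plates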;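 further: plate controls were buffer only IC0 wells for no effect and SID17386958 at its maximal inhibitory level for full effect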
Active calls of the source: *.

`CCC(C)(C)n1nnnc1C(c1cccc(C#N)c1)N1CCN(c2cccc(C)c2C)CC1` (stereo unspecified) gave hERG rescue -7, Kir21 block 0.02, KCNQ1 inh inactive, KCNQ1 act inactive, KCNK3 block -9.5*, KCNK9 inh -17*, KCNK9 inh conf 74%*, Kir2-1 spec inactive and KCNK9 uninduced 38%*.
Screening O=C(CSCc1ccc(Cl)cc1)Nc1ccc(S(=O)(=O)N2CCCCCC2)cc1 returned hERG rescue -9, Kir21 block 0.03, KCNQ1 inh inactive, KCNQ1 act inactive, KCNK3 block inactive, KCNK9 inh inactive, KCNK9 inh conf inactive, Kir2-1 spec inactive and KCNK9 uninduced inactive.
`COc1ccccc1-c1ccc(SCc2ccc(C)cc2)nn1` gave hERG rescue -24, Kir21 block 0.47, KCNQ1 inh inactive, KCNQ1 act inactive, KCNK3 block inactive, KCNK9 inh inactive, KCNK9 inh conf inactive, Kir2-1 spec inactive and KCNK9 uninduced inactive.
`Clc1ccc(N=c2ssnc2Cl)nc1` gave hERG rescue -15, Kir21 block 0, KCNQ1 inh inactive, KCNQ1 act inactive, KCNK3 block inactive and KCNK9 inh inactive.
Screening OC(CSc1ccccc1Cl)CN1CCN(c2ccccc2F)CC1 (stereo unspecified) returned hERG rescue -17, Kir21 block -0.07, KCNQ1 inh inactive, KCNQ1 act inactive, KCNK3 block inactive, KCNK9 inh inactive, KCNK9 inh conf inactive, Kir2-1 spec inactive and KCNK9 uninduced inactive.
O=C(OCC(=O)N1CCCC1=O)c1cccc([N+](=O)[O-])c1 was read as hERG rescue -14, Kir21 block 0.54, KCNQ1 inh inactive, KCNQ1 act inactive, KCNK3 block inactive and KCNK9 inh inactive.
CCN(CC(=O)Nc1cc(Cl)ccc1C)C(=O)Cc1sc(C)nc1-c1ccc(F)cc1 was read as hERG rescue -15, Kir21 block -1.3, KCNQ1 inh inactive, KCNQ1 act inactive, KCNK3 block -9.7*, KCNK9 inh -9.8*, KCNK9 inh conf inactive, Kir2-1 spec inactive and KCNK9 uninduced 30%*.
Cc1nn(-c2ccccc2)c(N)c1Sc1ccccc1[N+](=O)[O-] was read as hERG rescue -9, Kir21 block 0.14, KCNQ1 inh inactive, KCNQ1 act inactive, KCNK3 block inactive and KCNK9 inh inactive.
Screening Cc1ccc(C(=O)Nc2ccccc2C(=O)O)cc1S(=O)(=O)Nc1ccc(Br)cc1 returned hERG rescue -15, Kir21 block 0.57, KCNQ1 inh 6*, KCNQ1 act inactive, KCNK3 block inactive, KCNK9 inh inactive, KCNK9 inh conf inactive, Kir2-1 spec inactive and KCNK9 uninduced inactive.
`O=C(CC1C=Cc2ccccc2N1C(=O)c1ccccc1)c1ccccc1` (stereo unspecified) gave hERG rescue -7, Kir21 block 0.51, KCNQ1 inh inactive, KCNQ1 act inactive, KCNK3 block inactive, KCNK9 inh -13*, KCNK9 inh conf 30%*, Kir2-1 spec inactive and KCNK9 uninduced inactive.
For CC1=Nc2cc(C(=O)N3CCCCC3)ccc2Sc2ccc(C)cc21 the results were hERG rescue -11, Kir21 block -1.1, KCNQ1 inh inactive, KCNQ1 act inactive, KCNK3 block inactive, KCNK9 inh inactive, KCNK9 inh conf inactive, Kir2-1 spec inactive and KCNK9 uninduced inactive.
`COc1ccc2c(c1)c(CC(=O)OCC(=O)N(C)C)c(C)n2C(=O)c1ccc(Cl)cc1` gave hERG rescue -7, Kir21 block 0.71, KCNQ1 inh inactive, KCNQ1 act inactive, KCNK3 block inactive and KCNK9 inh inactive.
Screening CCN(C(=O)CSc1nnc(-c2ccco2)n1C)c1c(N)n(Cc2ccccc2)c(=O)[nH]c1=O returned KCNK3 block inactive.
Screening O=C(NCCNCc1cccc(Cl)c1)c1ccco1 returned KCNK3 block inactive.
For O=C(CSc1nnc(CNC(=O)c2ccco2)o1)Nc1ccccc1F the results were hERG rescue -9, Kir21 block 0.76, KCNQ1 inh inactive, KCNQ1 act inactive, KCNK3 block inactive and KCNK9 inh inactive.
Screening COCCN(C(=O)CSc1nnc(-c2ccccc2C)n1C)c1c(N)n(Cc2ccccc2)c(=O)[nH]c1=O returned hERG rescue 3, Kir21 block -0.33, KCNQ1 inh inactive, KCNQ1 act inactive, KCNK3 block inactive and KCNK9 inh inactive.
Screening CC1=NN(c2ccccc2)C(=O)/C1=C\C=C1\N(C)c2ccccc2C1(C)C returned hERG rescue -11, Kir21 block 0.49, KCNQ1 inh inactive, KCNQ1 act inactive, KCNK3 block inactive, KCNK9 inh -9.1*, KCNK9 inh conf inactive, Kir2-1 spec inactive and KCNK9 uninduced inactive.
Screening COc1ccc(CN(C)C(=O)c2cccc(NC(=O)CC3SC(N4CCCCC4)=NC3=O)c2)c(OC)c1 (stereo unspecified) returned KCNK3 block inactive.
Screening CCn1c(SCC(=O)N/N=C/C(C)=C\c2ccco2)nnc1-c1ccccc1 returned hERG rescue -8, Kir21 block -0.77, KCNQ1 inh inactive, KCNQ1 act inactive, KCNK3 block inactive, KCNK9 inh inactive, KCNK9 inh conf inactive, Kir2-1 spec inactive and KCNK9 uninduced inactive.
COC(=O)c1ccccc1NC(=O)C12CC3CC(C1)CC(n1cnc(Cl)n1)(C3)C2 was read as hERG rescue -17, Kir21 block 0.95, KCNQ1 inh inactive, KCNQ1 act inactive, KCNK3 block inactive, KCNK9 inh inactive, KCNK9 inh conf inactive, Kir2-1 spec inactive and KCNK9 uninduced inactive.
